Activity calls are given as the source filed them. The rule behind the calls is not given here.
How the values were obtained:
[1] = Clearance in rat assessed as liver blood flow at 1 mg/kg,iv; format: ADME, organism-based; settings: in vivo
[2] = AUC (0 to infinity) in rat at 5 mg/kg,po; format: ADME, organism-based; design: dose 5 mg/kg, route po; settings: in vivo
[3] = target: T1, Bromodomain-containing protein 9 (Homo sapiens, UniProt Q9H8M2); assay: Displacement of biotinylated JQ1 from BRD9 bromodomain (unknown origin) incubated for 20 mins by AlphaLISA assay
T1 sequence (Q9H8M2 whole entry): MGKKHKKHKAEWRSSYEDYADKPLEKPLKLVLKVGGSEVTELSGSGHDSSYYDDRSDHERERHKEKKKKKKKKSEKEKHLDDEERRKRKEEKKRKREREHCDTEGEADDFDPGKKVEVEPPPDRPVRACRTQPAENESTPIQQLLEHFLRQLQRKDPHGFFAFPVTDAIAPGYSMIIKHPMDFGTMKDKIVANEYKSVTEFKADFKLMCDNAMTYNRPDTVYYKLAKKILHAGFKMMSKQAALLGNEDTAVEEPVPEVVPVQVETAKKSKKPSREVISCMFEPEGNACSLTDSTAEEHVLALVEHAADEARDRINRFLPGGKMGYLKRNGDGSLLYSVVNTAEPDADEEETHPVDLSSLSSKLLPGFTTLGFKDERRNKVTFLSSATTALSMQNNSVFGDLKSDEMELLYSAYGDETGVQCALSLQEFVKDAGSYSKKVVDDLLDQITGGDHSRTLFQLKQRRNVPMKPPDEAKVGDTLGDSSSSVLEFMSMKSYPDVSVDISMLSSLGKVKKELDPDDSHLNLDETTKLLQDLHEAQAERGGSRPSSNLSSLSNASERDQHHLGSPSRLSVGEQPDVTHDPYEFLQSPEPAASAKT

[4] = Unbound AUC in dog at 2.5 mg/kg,po; format: ADME, organism-based, Canis lupus familiaris; settings: in vivo
[5] = Initial plasma concentration in human patient with progression lymphoma at 300 mg,po QD and measured after 24 hrs; format: ADME; settings: read-out: C0
Method in brief: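 Trough plasma concentration taken as concentration at 24 h after oral dosing, 300 mg cohort, patients with hematologic malignancies.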

MV4-11 [6] = assay: In vivo inhibition of BRD4 in human MV4-11 cells xenografted in BALB/c mouse assessed as reduction in cellular MYC mRNA expression level in tumor at 15 mg/kg,sc BID and measured for 8 to 12 hrs by PCR anlaysis; format: functional, organism-based; settings: time 8-12 hrs
Method in brief: (§1)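 Pharmacodynamic study in MV-4-11 AML mouse xenograft. Dosing was 15 mg/kg subcutaneous twice daily. At 4, 8 and 12 h after the second dose, MYC mRNA was measured against vehicle, and compound levels were measured in plasma and tumor. Free plasma concentration was estimated alongside total levels.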

[7] = Toxicity in rat assessed as mild to moderate hyperglycemia at 2 to 20 mg/kg,po QD consecutive for 14 days followed by 2 weeks recovery period; format: organism-based; settings: in vivo, 336 h, dose 2-20 mg/kg, time 14 day
Method in brief: (§2)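 Oral suspension given once daily for 14 consecutive days (rat 2, 6, 20 mg/kg; dog 2, 4, 6 mg/kg) in dose range-finding and GLP repeat-dose studies, GLP arms with an added 2-week recovery period; histopathology and clinical pathology findings recorded.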

[8] = Toxicity in rat assessed as lymphoid depletion at 2 to 20 mg/kg,po QD consecutive for 14 days followed by 2 weeks recovery period; format: organism-based; settings: in vivo, 336 h, dose 2-20 mg/kg, time 14 day; method in brief: as §2
MV4-11 [9] = assay: In vivo inhibition of BRD4 in human MV4-11 cells xenografted in BALB/c mouse assessed as reduction in cellular MYC mRNA expression level in plasma at 15 mg/kg,sc BID and measured at 4 hrs by PCR anlaysis; format: functional, organism-based; method in brief: as §1
[10] = Toxicity in dog assessed as to mild to moderate hyperglycemia at 2 to 6 mg/kg,po QD consecutive for 14 days followed by 2 weeks recovery period; format: organism-based, Canis lupus familiaris; settings: in vivo, 336 h, dose 2-6 mg/kg, time 14 day; method in brief: as §2
[11] = target: T2, Transcription intermediary factor 1-alpha (Homo sapiens, UniProt O15164); assay: Displacement of biotinylated JQ1 from TRIM24 bromodomain (unknown origin) incubated for 20 mins by AlphaLISA assay
T2 sequence (O15164 whole entry): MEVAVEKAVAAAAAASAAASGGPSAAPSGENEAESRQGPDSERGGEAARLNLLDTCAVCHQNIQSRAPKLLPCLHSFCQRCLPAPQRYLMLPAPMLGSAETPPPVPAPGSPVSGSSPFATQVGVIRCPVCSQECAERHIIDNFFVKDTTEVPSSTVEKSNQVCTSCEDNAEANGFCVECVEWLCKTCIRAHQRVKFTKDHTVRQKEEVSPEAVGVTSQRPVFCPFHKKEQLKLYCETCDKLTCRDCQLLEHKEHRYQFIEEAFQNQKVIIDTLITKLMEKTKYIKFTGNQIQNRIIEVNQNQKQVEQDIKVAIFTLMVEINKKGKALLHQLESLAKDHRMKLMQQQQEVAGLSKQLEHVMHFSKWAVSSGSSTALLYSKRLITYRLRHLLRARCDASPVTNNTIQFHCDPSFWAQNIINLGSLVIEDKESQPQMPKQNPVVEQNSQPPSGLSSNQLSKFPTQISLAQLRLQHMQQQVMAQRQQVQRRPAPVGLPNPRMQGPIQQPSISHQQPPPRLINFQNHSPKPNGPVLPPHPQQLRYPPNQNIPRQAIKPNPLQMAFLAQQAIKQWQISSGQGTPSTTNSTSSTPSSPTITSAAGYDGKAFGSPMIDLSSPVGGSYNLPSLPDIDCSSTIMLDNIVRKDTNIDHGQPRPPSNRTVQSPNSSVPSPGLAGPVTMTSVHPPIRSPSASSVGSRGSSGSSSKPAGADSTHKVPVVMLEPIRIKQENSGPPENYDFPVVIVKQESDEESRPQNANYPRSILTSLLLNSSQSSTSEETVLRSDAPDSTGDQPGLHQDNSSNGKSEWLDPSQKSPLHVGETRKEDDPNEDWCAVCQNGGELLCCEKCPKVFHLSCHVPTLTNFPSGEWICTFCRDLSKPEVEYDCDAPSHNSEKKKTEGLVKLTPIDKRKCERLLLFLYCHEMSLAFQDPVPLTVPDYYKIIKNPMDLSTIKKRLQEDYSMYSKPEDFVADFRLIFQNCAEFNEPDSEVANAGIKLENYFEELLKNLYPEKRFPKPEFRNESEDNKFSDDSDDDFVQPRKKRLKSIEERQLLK

[12] = Tmax in rat at 5 mg/kg,po; format: ADME, organism-based; settings: in vivo
[13] = Cmax in human patient with progression lymphoma at 300 mg,po QD consecutively for 14 days; format: ADME; design: time 14 day, dose 300 mg, route po; settings: in vivo
Method in brief: (§3)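 Phase I trial in patients with hematologic malignancies, oral dosing once daily with escalating cohorts; values are from the 300 mg dose on day 14. AUC0-24 was taken as exposure over 24 h. Apparent clearance was calculated as Dose/AUC0-24.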

[14] = target: Bromodomain-containing protein 8 (Homo sapiens, UniProt Q9H0E9); assay: Displacement of biotinylated JQ1 from BRD8 bromodomain (unknown origin) incubated for 20 mins by AlphaLISA assay
Sequence of Bromodomain-containing protein 8 (Q9H0E9 whole entry): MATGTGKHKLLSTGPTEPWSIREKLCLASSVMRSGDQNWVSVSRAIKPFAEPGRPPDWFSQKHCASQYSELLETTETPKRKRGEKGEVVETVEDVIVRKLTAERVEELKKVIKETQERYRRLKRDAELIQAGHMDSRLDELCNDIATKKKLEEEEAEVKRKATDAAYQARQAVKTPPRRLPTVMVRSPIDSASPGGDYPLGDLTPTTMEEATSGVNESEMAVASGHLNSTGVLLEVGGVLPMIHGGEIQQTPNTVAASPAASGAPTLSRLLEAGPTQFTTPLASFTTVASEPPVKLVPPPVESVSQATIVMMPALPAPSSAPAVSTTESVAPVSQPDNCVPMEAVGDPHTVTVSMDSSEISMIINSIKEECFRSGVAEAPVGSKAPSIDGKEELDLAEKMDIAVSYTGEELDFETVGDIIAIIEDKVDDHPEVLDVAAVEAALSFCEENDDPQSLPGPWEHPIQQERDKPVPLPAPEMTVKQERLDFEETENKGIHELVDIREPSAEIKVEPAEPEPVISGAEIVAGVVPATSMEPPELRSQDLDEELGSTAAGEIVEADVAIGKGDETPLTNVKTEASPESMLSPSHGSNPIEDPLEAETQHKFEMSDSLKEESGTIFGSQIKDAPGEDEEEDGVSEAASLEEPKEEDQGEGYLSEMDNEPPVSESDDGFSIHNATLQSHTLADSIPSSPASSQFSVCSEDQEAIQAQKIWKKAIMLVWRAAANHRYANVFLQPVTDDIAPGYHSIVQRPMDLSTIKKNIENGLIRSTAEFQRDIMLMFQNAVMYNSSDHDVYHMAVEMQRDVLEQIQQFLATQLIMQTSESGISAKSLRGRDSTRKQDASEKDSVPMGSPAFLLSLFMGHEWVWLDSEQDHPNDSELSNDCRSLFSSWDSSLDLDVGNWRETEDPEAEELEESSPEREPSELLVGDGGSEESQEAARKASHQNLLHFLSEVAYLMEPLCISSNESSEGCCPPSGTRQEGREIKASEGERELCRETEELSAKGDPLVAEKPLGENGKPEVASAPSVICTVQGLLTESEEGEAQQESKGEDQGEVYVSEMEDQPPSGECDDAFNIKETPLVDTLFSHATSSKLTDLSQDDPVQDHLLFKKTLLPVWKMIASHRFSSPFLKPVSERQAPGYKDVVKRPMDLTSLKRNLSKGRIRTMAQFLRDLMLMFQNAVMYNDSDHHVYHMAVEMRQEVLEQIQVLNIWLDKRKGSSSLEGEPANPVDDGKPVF

[15] = Toxicity in dog assessed as GI mucosal atrophy at 2 to 6 mg/kg,po QD consecutive for 14 days followed by 2 weeks recovery period; format: organism-based, Canis lupus familiaris; settings: in vivo, 336 h, dose 2-6 mg/kg, time 14 day; method in brief: as §2
[16] = AUC (0 to 24 hrs) in human patient with progression lymphoma at 300 mg,po QD and measured after 24 hrs; format: ADME; design: time 24 hrs, dose 300 mg, route po; settings: in vivo; method in brief: as §3
[17] = Protein binding in mouse plasma; format: ADME, cell-free; settings: read-out: PPB (converted)

Cc1noc2c1-c1ccccc1C(c1ccc(Cl)cc1)=N[C@H]2CC(N)=O [PELABRESIB]
QH [1]: 36%
AUC(0-inf) [2]: 9.1 µM·h
IC50 [3]: > 80 µM
fAUC [4]: 1.1 µM·h
concentration at 24 h [5]: 0.22 µM
inhibition (MV4-11 [6]): inactive
Activity [7]: Toxic
Activity [8]: Toxic
inhibition (MV4-11 [9]): Active
Activity [10]: Toxic
IC50 [11]: > 20 µM
Tmax [12]: 1.2 h
Cmax [13]: 5.9 µM
IC50 [14]: > 15 µM
Activity [15]: Toxic
AUC at 24 h [16]: 49 µM·h
fraction unbound [17]: 0.03
